Measurements reported in ChEMBL document CHEMBL2375332, “Novel quinolone substituted thiazolidin-4-ones as anti-inflammatory, anticancer agents: design, synthesis and biological screening” (Eur J Med Chem, 2013).
Values after ≈ are worked out from the molar mass of the structure shown.

Legend:
BT-549 = assay: Cytotoxicity against human BT549 cells at 100 ug/ml […] by MTT assay; type: cell-based
Rattus norvegicus = assay: Antiinflammatory activity in albino rat assessed as inhibition of carrageenan-induced paw edema at 100 mg/kg, po administered 1 hr prior to carrageenan-challenge measured after 3 hrs relative to control; type: functional
Method in brief: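 Charles Foster albino rats of either sex (150–200 g, pregnant females excluded), six per group, dosed orally; 1 h later 0.2 mL of 1% carrageenan in 0.9% NaCl injected into right hind paw subplantar tissue. Paw volume read by plethysmometer at injection and 3 h later. Control group received carrageenan only. % inhibition = 1–Dt/Dc×100. Mean ± S.D.; one-way ANOVA with Tukey's test.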

HeLa = assay: Cytotoxicity against human HeLa cells at 100 ug/ml […] by MTT assay; type: cell-based
ACHN = assay: Cytotoxicity against human ACHN cells […] by MTT assay; type: functional, cell-based
COLO 205 = assay: Cytotoxicity against human COLO205 cells […] by MTT assay; type: functional, cell-based

Row | SMILES | Activity (BT-549) | inhibition in vivo at 100 mg/kg (Rattus norvegicus) | Activity (HeLa) | IC50 (ACHN) | IC50 (COLO 205)
1 | Cc1cc(=O)[nH]c2cc(N3C(=O)CSC3c3ccc(N(C)C)cc3)ccc12 (stereo not given) | 29.327% | 13.3% | 33.267% | – | –
2 | Cc1cc(=O)[nH]c2cc(N3C(=O)CSC3c3ccc([N+](=O)[O-])cc3)ccc12 (stereo not given) | 40.478% | 25.2% | 54.851% | – | –
3 | Cc1cc(=O)[nH]c2cc(N3C(=O)CSC3c3ccco3)ccc12 (stereo not given) | 49.658% | 5.16% | 41.188% | – | –
4 | Cc1cc(=O)[nH]c2cc(N3C(=O)CSC3c3ccccc3Br)ccc12 (stereo not given) | 38.709% | 14% | 44.279% | – | –
5 | Cc1cc(=O)[nH]c2cc(N3C(=O)CSC3c3cccc(O)c3)ccc12 (stereo not given) | 18.522% | 14.3% | 71.485% | – | –
6 | Cc1cc(=O)[nH]c2cc(N3C(=O)CSC3c3ccccc3[N+](=O)[O-])ccc12 (stereo not given) | 44.953% | 24.1% | 28.316% | – | –
7 | Cc1cc(=O)[nH]c2cc(N3C(=O)CSC3N3CCOCC3)ccc12 (stereo not given) | 25.274% | 1.75% | 23.662% | – | –
8 | Cc1cc(=O)[nH]c2cc(N3C(=O)CSC3c3ccccc3O)ccc12 (stereo not given) | 44.328% | 16.4% | 43.168% | – | –
9 | Cc1cc(=O)[nH]c2cc(N3C(=O)CSC3c3ccc(Br)o3)ccc12 (stereo not given) | 42.357% | 23.3% | 31.332% | – | –
10 | COc1cc(C2SCC(=O)N2c2ccc3c(C)cc(=O)[nH]c3c2)ccc1O (stereo not given) | 54.11% | 12.4% | 41.028% | – | –
11 | Cc1cc(=O)[nH]c2cc(N3C(=O)CSC3c3ccccc3Cl)ccc12 (stereo not given) | 61.394% | 14.5% | 52.496% | – | –
12 | Cc1cc(=O)[nH]c2cc(N3C(=O)CSC3c3ccc(F)cc3)ccc12 (stereo not given) | 43.311% | 19% | 14.231% | – | –
13 | O=c1[nH]cc(F)c(=O)[nH]1 [FLUOROURACIL] | – | – | – | 9.87 µg/mL (≈ 75.9 µM) | 4.56 µg/mL (≈ 35.1 µM)
14 | Cc1cc(=O)[nH]c2cc(N3C(=O)CSC3c3cccc(F)c3)ccc12 (stereo not given) | 50.052% | 23.6% | 52.738% | – | –
15 | COc1ccc(C2SCC(=O)N2c2ccc3c(C)cc(=O)[nH]c3c2)cc1 (stereo not given) | 39.334% | 21.4% | 47.326% | – | –
16 | Cc1cc(=O)[nH]c2cc(N3C(=O)CSC3c3ccncc3)ccc12 (stereo not given) | 22.176% | 7.62% | 20.343% | – | –
17 | Cc1cc(=O)[nH]c2cc(N3C(=O)CSC3c3ccc(Br)s3)ccc12 (stereo not given) | 52.34% | 24% | 33.267% | – | –
